According to ChEMBL document CHEMBL4145525, “Machine learning prioritizes synthesis of primaquine ureidoamides with high antimalarial activity and attenuated cytotoxicity” (Eur J Med Chem, 2018):

Key:
[1] = tested on: NCI-H460; assay: Cytotoxicity against human NCI-H460 cells assessed as growth inhibition at 10 uM cotreated with G6PD inhibitor 6-AN after 72 hrs by MTT assay; format: cell-based; conditions: nci-h460, 72 h
Method in brief: (§1)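 Adherent cells seeded at 2×10^4–4×10^4 cells/well and left 24 h, then treated with compound alone or together with 6-aminonicotinamide (always 10 µM, used to mimic G6PD deficiency). Final DMSO <0.2%. Growth measured by MTT after 72 h and expressed as percentage growth relative to untreated cells.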

[2] = tested on: HCT-116; assay: Cytotoxicity against human HCT116 cells assessed as growth inhibition after 72 hrs by MTT assay; format: cell-based; conditions: HCT-116, 72 h
Method in brief: (§2)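 Cells cultured in DMEM or RPMI-1640 with 10% FBS, 2 mM L-glutamine and antibiotics at 37 °C, 5% CO2. Seeded at 2×10^4–4×10^4 cells/well and attached for 24 h before five serial 10-fold compound dilutions, final DMSO <0.2%. MTT at 72 h. IC50 interpolated between the two concentrations flanking 50% growth inhibition; single experiment.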

[3] = Cytotoxicity against human MCF7 cells assessed as cell growth at 10 uM after 72 hrs by MTT assay relative to control; format: cell-based; conditions: read-out: Activity; method in brief: as §1
[4] = tested on: Plasmodium falciparum; assay: Antiplasmodial activity against erythrocytic stage of Plasmodium falciparum NF54 assessed as reduction in [3H]hypoxanthine incorporation after 48 hrs by liquid scintillation counting method; format: functional, organism-based
Method in brief: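 Asexual blood-stage NF54 grown in hypoxanthine-free RPMI 1640 with HEPES, NaHCO3, neomycin and Albumax, using washed human A+ erythrocytes at 2.5% hematocrit and 0.3% parasitemia. Compounds were made as 10 mg/ml DMSO stocks and run as eleven 3-fold dilutions, 100 to 0.002 µg/ml. Incubation at 37 °C in 4% CO2, 3% O2, 93% N2. After 48 h, 0.5 µCi 3H-hypoxanthine was added for a further 24 h, then harvested and scintillation counted. IC50 by linear interpolation of sigmoidal curves; averages of 2–3 independent experiments.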

[5] = tested on: K562; assay: Cytotoxicity against human K562 cells assessed as growth inhibition after 72 hrs by MTT assay; format: cell-based; conditions: K562, 72 h
[6] = tested on: MCF7; assay: Cytotoxicity against human MCF7 cells assessed as growth inhibition after 72 hrs by MTT assay; format: cell-based; conditions: MCF7, 72 h
Method in brief: (§3)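 Monolayers grown in DMEM or RPMI-1640 with 10% FBS, 2 mM L-glutamine and penicillin/streptomycin at 37 °C, 5% CO2. Seeded at 2×10^4–4×10^4 cells/well and attached for 24 h. Five serial 10-fold dilutions added, final DMSO <0.2%. MTT read-out at 72 h; percentage growth calculated. IC50 by linear interpolation between concentrations bracketing 50% growth; at least two biological replicates.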

[7] = tested on: A2780; assay: Cytotoxicity against human A2780 cells assessed as growth inhibition after 72 hrs by MTT assay; format: cell-based; conditions: A2780, 72 h; method in brief: as §3
[8] = Safety index, ratio of compound IC50 to primaquine IC50 for rat L6 cells; format: ADME, cell-based; conditions: read-out: Ratio IC50
[9] = Selectivity index, ratio of IC50 for rat L6 cells to IC50 for erythrocytic stage of Plasmodium falciparum NF54; format: toxicity; conditions: read-out: Ratio IC50
Method in brief: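 Ratio of the L6 cytotoxicity IC50 to the IC50 against P. falciparum NF54.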

[10] = tested on: L6; assay: Cytotoxicity against rat L6 cells assessed as reduction in cell viability after 70 hrs by Alamar blue assay; format: cell-based; conditions: L6, 70 h
Method in brief: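 L6 rat skeletal myoblasts were plated at 4000 cells/well in RPMI 1640 with L-glutamine and 10% FBS. Eleven 3-fold drug dilutions, 100 to 0.002 µg/ml. After 70 h, Alamar Blue was added for 2 h and fluorescence read (ex 536 nm, em 588 nm). IC50 by linear interpolation from sigmoid dose-inhibition curves.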

[11] = tested on: CAPAN-1; assay: Cytotoxicity against human Capan1 cells assessed as growth inhibition after 72 hrs by MTT assay; format: cell-based; conditions: CAPAN-1, 72 h; method in brief: as §2
[12] = tested on: NCI-H460; assay: Cytotoxicity against human NCI-H460 cells assessed as growth inhibition after 72 hrs by MTT assay; format: cell-based; conditions: NCI-H460, 72 h; method in brief: as §3
[13] = tested on: SW-620; assay: Cytotoxicity against human SW620 cells assessed as growth inhibition after 72 hrs by MTT assay; format: cell-based; conditions: SW-620, 72 h; method in brief: as §3
[14] = tested on: HL-60; assay: Cytotoxicity against human HL60 cells assessed as growth inhibition after 72 hrs by MTT assay; format: cell-based; conditions: HL-60, 72 h
[15] = Cytotoxicity against human MCF7 cells assessed as cell growth at 10 uM cotreated with G6PD inhibitor 6-AN after 72 hrs by MTT assay relative to control; format: cell-based; method in brief: as §1

## COc1cc(NC(C)CCCNC(=O)NC(C(=O)NC(c2ccccc2)c2ccc(Cl)cc2)c2ccc(Cl)cc2)c2ncccc2c1 (stereo not given)
[1]
  growth inhibition (GI): Non-Toxic
[2]
  IC50: > 100 µM
[3]
  viability at 72 h, 10 µM: 93%
[4]
  IC50: 1.8 µM
[5]
  IC50: > 100 µM
[6]
  IC50: > 100 µM
[7]
  IC50: 14 µM
[8]
  selectivity ratio: 2.5
[9]
  selectivity ratio: > 83.3
[10]
  IC50: > 150 µM
[11]
  IC50: > 100 µM
[12]
  IC50: > 100 µM
[13]
  IC50: > 100 µM
[14]
  IC50: > 100 µM
[15]
  viability at 72 h, 10 µM: 76%
